Data: ChEMBL document CHEMBL4145448, “Broad activity of diphenyleneiodonium analogues against Mycobacterium tuberculosis, malaria parasites and bacterial pathogens” (Eur J Med Chem, 2018)

Key:
[1] = Selectivity index, ratio of CC50 for human HepG2 cells in presence of 1% FBS to MIC for Klebsiella pneumoniae isolate 248-33-D; type: toxicity; settings: read-out: Selectivity Index
[2] = tested on: Pseudomonas aeruginosa; experiment: Antibacterial activity against Pseudomonas aeruginosa isolate M146201 after 18 hrs by broth microdilution method; type: functional; settings: isolate M146201, 18 h
In short: (§1)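 Broth microdilution per CLSI in cation-adjusted Mueller-Hinton broth. 100 µL inoculum (~10^6 cfu/mL in CaMHB) mixed with 100 µL CaMHB containing compound, 0 to 128 µM. Incubated 18 h at 37 °C. MIC taken as the lowest concentration with no visible growth. Polymyxin B served as positive control. Isolates were stored at -80 °C in tryptone soy broth with 20% glycerol.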

[3] = Selectivity index, ratio of CC50 for human HepG2 cells in presence of 1% FBS to MIC for Klebsiella pneumoniae isolate 224-11-C; type: toxicity; settings: read-out: Selectivity Index
[4] = Selectivity index, ratio of CC50 for human HepG2 cells in presence of 1% FBS to MIC for Pseudomonas aeruginosa QLD PSA 1; type: toxicity; settings: read-out: Selectivity Index
In short: (§2)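 Selectivity index is CC50 (1% FBS) divided by MIC. […] They then got compound at 300 to 0.14 µM (3-fold steps) for 24 h at 37 °C, 5% CO2. Resazurin (10 µM, 2 h) was read at ex/em 560/590 in duplicate wells. For MIC, CLSI broth microdilution was run in CaMHB with ~10^6 cfu/mL inoculum and 0–128 µM compound.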

[5] = Selectivity index, ratio of CC50 for human HepG2 cells in presence of 1% FBS to MIC for vancomycin-intermediate Staphylococcus aureus ATCC 700698; type: toxicity; settings: read-out: Selectivity Index; in short: as §2
[6] = tested on: Acinetobacter baumannii; experiment: Antibacterial activity against Acinetobacter baumannii isolate 07AC-336 after 18 hrs by broth microdilution method; type: functional; settings: isolate 07AC-336, 18 h; in short: as §1
[7] = tested on: Pseudomonas aeruginosa; experiment: Antibacterial activity against Pseudomonas aeruginosa isolate 19147nm after 18 hrs by broth microdilution method; type: functional; in short: as §1
[8] = Cytotoxicity against human HepG2 cells after 24 hrs in presence of 1% FBS by resazurin dye based assay; type: cell-based
In short: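 HepG2 cells seeded at 4000/well in DMEM with 1% FBS and allowed to attach for 24 h at 37 °C, 5% CO2. Compounds added from 300 to 0.14 µM in 3-fold steps and incubated 24 h. 10 µM resazurin added for 2 h, fluorescence read at ex/em 560/590. Percent viability computed relative to untreated and negative controls, duplicate wells.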

[9] = tested on: Acinetobacter baumannii; experiment: Antibacterial activity against Acinetobacter baumannii ATCC 17978 col10 after 18 hrs by broth microdilution method; type: functional; settings: ATCC 17978 col10, 18 h; in short: as §1
[10] = Selectivity index, ratio of CC50 for human HepG2 cells in presence of 1% FBS to MIC for Escherichia coli N4149; type: toxicity; settings: read-out: Selectivity Index
[11] = Selectivity index, ratio of CC50 for human HepG2 cells in presence of 1% FBS to MIC for vancomycin-resistant Staphylococcus aureus ATCC 700699; type: toxicity; settings: read-out: Selectivity Index; in short: as §2
[12] = tested on: Pseudomonas aeruginosa; experiment: Antibacterial activity against Pseudomonas aeruginosa QLD PSA 1 after 18 hrs by broth microdilution method; type: functional; settings: QLD PSA 1, 18 h; in short: as §1
[13] = tested on: Acinetobacter baumannii; experiment: Antibacterial activity against Acinetobacter baumannii ATCC 19606 after 18 hrs by broth microdilution method; type: functional; settings: ATCC 19606 = CIP 70.34 = JCM 6841, 18 h; in short: as §1
[14] = Selectivity index, ratio of CC50 for human HepG2 cells in presence of 1% FBS to MIC for methicillin-resistant Staphylococcus aureus ATCC 43300; type: toxicity; settings: read-out: Selectivity Index; in short: as §2
[15] = Selectivity index, ratio of CC50 for human HepG2 cells in presence of 1% FBS to MIC for Escherichia coli N2381; type: toxicity; settings: read-out: Selectivity Index
[16] = tested on: Pseudomonas aeruginosa; experiment: Antibacterial activity against Pseudomonas aeruginosa isolate 912 after 18 hrs by broth microdilution method; type: functional; settings: isolate 912, 18 h; in short: as §1
[17] = Selectivity index, ratio of CC50 for human HepG2 cells in presence of 1% FBS to MIC for Acinetobacter baumannii isolate 07AC-336; type: toxicity; settings: read-out: Selectivity Index
[18] = tested on: Plasmodium falciparum; experiment: Growth inhibition of CQ-sensitive GFP-fused Plasmodium falciparum D10 after 90 hrs by ethidium bromide staining based flow cytometry; type: functional, organism-based; settings: D10, 90 h
In short: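 Parasites cultured in human O+ erythrocytes in RPMI-HEPES pH 7.4 with hypoxanthine, NaHCO3, gentamicin and 0.5% Albumax II under 1% O2/4% CO2 at 37 °C. Synchronised to rings with heparin plus sorbitol. Set up at 1% parasitaemia and 1% haematocrit with 10x compound added. Cultured 90 h to next-cycle trophozoites. Stained with 10 µg/mL ethidium bromide for 1 h, washed, parasitaemia counted by flow cytometry with GFP gating.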

## COc1ccc2c(c1)[I+]c1ccccc1-2
[1]
  selectivity ratio: > 0.11
[2]
  MIC: 70 µM
[3]
  selectivity ratio: > 0.11
[4]
  selectivity ratio: 0.11
[5]
  selectivity ratio: 0.78
[6]
  MIC: > 70 µM
[7]
  MIC: 8.7 µM
[8]
  CC50 at 24 h: 6.8 µM
[9]
  MIC: 2.2 µM
[10]
  selectivity ratio: > 0.11
[11]
  selectivity ratio: 0.78
[12]
  MIC: 70 µM
[13]
  MIC: 18 µM
[14]
  selectivity ratio: 1.6
[15]
  selectivity ratio: 0.21
[16]
  MIC: > 70 µM
[17]
  selectivity ratio: > 0.11

## Cc1ccc2c(c1)-c1ccccc1[I+]2
[1]
  selectivity ratio: 0.52
[2]
  MIC: 36 µM
[3]
  selectivity ratio: > 0.52
[4]
  selectivity ratio: 1
[5]
  selectivity ratio: 2.2
[6]
  MIC: 18 µM
[7]
  MIC: 9 µM
[8]
  CC50 at 24 h: 37.5 µM
[9]
  MIC: 1.1 µM
[10]
  selectivity ratio: > 0.52
[11]
  selectivity ratio: 2.2
[12]
  MIC: 36 µM
[13]
  MIC: 18 µM
[14]
  selectivity ratio: 4.2
[15]
  selectivity ratio: 0.52
[18]
  IC50: 0.08 µM
[16]
  MIC: 9 µM
[17]
  selectivity ratio: 2.2

## Fc1ccc2c(c1)-c1ccccc1[I+]2
[1]
  selectivity ratio: 0.67
[2]
  MIC: 4.5 µM
[3]
  selectivity ratio: 0.33
[4]
  selectivity ratio: 0.67
[5]
  selectivity ratio: 0.67
[6]
  MIC: 9.1 µM
[7]
  MIC: 1.1 µM
[8]
  CC50 at 24 h: 11.9 µM
[9]
  MIC: 0.56 µM
[10]
  selectivity ratio: 0.33
[11]
  selectivity ratio: 1.3
[12]
  MIC: 18 µM
[13]
  MIC: 4.5 µM
[14]
  selectivity ratio: 2.7
[15]
  selectivity ratio: 0.67
[18]
  IC50: 0.1 µM
[16]
  MIC: 2.2 µM
[17]
  selectivity ratio: 1.3

## Cc1cccc2c1-c1ccccc1[I+]2
[1]
  selectivity ratio: > 0.04
[2]
  MIC: 2.3 µM
[3]
  selectivity ratio: > 0.04
[4]
  selectivity ratio: 0.58
[5]
  selectivity ratio: 0.07
[6]
  MIC: 2.2 µM
[7]
  MIC: 0.57 µM
[8]
  CC50 at 24 h: 2.6 µM
[9]
  MIC: 0.57 µM
[10]
  selectivity ratio: > 0.04
[11]
  selectivity ratio: 0.07
[12]
  MIC: 4.5 µM
[13]
  MIC: 2.3 µM
[14]
  selectivity ratio: 0.07
[15]
  selectivity ratio: 0.14
[18]
  IC50: 0.07 µM
[16]
  MIC: 1.1 µM
[17]
  selectivity ratio: 1.2

## COc1ccc2c(c1)-c1ccccc1[I+]2
[1]
  selectivity ratio: > 0.29
[2]
  MIC: 70 µM
[3]
  selectivity ratio: > 0.29
[4]
  selectivity ratio: 0.29
[5]
  selectivity ratio: 0.58
[6]
  MIC: 70 µM
[7]
  MIC: 18 µM
[8]
  CC50 at 24 h: 20.2 µM
[9]
  MIC: 4.4 µM
[10]
  selectivity ratio: > 0.29
[11]
  selectivity ratio: 0.58
[12]
  MIC: 70 µM
[13]
  MIC: 35 µM
[14]
  selectivity ratio: 1.5
[15]
  selectivity ratio: > 0.29
[18]
  IC50: 0.1 µM
[16]
  MIC: 8.7 µM
[17]
  selectivity ratio: 0.29

## COc1cccc2c1-c1ccccc1[I+]2
[1]
  selectivity ratio: > 0.55
[2]
  MIC: > 70 µM
[3]
  selectivity ratio: > 0.55
[4]
  selectivity ratio: > 0.55
[5]
  selectivity ratio: 1.1
[6]
  MIC: 70 µM
[7]
  MIC: 70 µM
[8]
  CC50 at 24 h: 38.3 µM
[9]
  MIC: 35 µM
[10]
  selectivity ratio: > 0.55
[11]
  selectivity ratio: 1.1
[12]
  MIC: > 70 µM
[13]
  MIC: 35 µM
[14]
  selectivity ratio: 1.1
[15]
  selectivity ratio: 0.55
[18]
  IC50: 0.17 µM
[16]
  MIC: 70 µM
[17]
  selectivity ratio: 0.55

## Clc1ccc2c(c1)-c1ccccc1[I+]2
[1]
  selectivity ratio: 0.93
[2]
  MIC: 4.3 µM
[3]
  selectivity ratio: 0.47
[4]
  selectivity ratio: 1.9
[5]
  selectivity ratio: 3.7
[6]
  MIC: 8.7 µM
[7]
  MIC: 4.3 µM
[8]
  CC50 at 24 h: 16.1 µM
[9]
  MIC: 0.5 µM
[10]
  selectivity ratio: 0.93
[11]
  selectivity ratio: 3.7
[12]
  MIC: 8.7 µM
[13]
  MIC: 4.3 µM
[14]
  selectivity ratio: 7.5
[15]
  selectivity ratio: 0.93
[18]
  IC50: 0.08 µM
[16]
  MIC: 4.3 µM
[17]
  selectivity ratio: 1.9
